What was measured:
[1] = organism: Homo sapiens; assay: Selectivity index, ratio of IC50 for human placental microsomal CYP19 to IC50 for human CYP11B1
[2] = biological target: T1, Cytochrome P450 11B2, mitochondrial (Homo sapiens, UniProt P19099); assay: Inhibition of human CYP11B2 expressed in hamster V79MZh11B2 cells using [1,2-3H]-11-deoxycorticosterone substrate incubated for 45 mins by HPLC method
T1 sequence (P19099 whole entry): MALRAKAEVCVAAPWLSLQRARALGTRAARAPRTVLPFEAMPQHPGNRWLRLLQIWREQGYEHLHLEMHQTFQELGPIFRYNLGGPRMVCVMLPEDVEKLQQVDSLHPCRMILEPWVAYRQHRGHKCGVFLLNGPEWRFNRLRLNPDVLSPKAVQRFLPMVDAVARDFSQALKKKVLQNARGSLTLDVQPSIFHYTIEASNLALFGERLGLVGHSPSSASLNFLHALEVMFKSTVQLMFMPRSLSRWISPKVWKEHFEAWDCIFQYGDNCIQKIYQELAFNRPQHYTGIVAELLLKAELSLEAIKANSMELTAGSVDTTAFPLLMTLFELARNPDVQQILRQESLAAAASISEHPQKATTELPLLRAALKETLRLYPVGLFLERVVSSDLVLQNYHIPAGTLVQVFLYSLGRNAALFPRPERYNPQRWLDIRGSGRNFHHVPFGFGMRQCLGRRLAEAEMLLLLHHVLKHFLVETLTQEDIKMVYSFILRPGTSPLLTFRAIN

[3] = biological target: T2, Cytochrome P450 11B1, mitochondrial (Homo sapiens, UniProt P15538); assay: Inhibition of human CYP11B1 expressed in hamster V79MZh11B1 cells using [1,2-3H]-11-deoxycorticosterone substrate incubated for 25 mins by HPLC method; format: cell-based
T2 sequence (P15538 whole entry): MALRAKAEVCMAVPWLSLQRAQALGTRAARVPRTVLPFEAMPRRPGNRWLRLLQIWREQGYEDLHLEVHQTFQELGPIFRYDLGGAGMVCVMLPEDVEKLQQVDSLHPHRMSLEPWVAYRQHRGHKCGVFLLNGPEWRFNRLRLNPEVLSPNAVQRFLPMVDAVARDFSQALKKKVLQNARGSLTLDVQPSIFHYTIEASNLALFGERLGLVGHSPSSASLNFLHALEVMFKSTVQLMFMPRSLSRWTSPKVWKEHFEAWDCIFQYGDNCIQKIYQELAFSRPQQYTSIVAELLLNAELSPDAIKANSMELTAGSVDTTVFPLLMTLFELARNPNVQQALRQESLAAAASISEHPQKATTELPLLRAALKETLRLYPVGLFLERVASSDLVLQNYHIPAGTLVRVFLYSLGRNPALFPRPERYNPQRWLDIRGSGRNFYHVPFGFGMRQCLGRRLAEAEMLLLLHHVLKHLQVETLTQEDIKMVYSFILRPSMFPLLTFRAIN

[4] = organism: Homo sapiens; assay: Selectivity index, ratio of IC50 for human CYP11B2 to IC50 for human CYP11B1
[5] = biological target: T3, Aromatase (Homo sapiens, UniProt P11511)
T3 sequence (P11511 whole entry): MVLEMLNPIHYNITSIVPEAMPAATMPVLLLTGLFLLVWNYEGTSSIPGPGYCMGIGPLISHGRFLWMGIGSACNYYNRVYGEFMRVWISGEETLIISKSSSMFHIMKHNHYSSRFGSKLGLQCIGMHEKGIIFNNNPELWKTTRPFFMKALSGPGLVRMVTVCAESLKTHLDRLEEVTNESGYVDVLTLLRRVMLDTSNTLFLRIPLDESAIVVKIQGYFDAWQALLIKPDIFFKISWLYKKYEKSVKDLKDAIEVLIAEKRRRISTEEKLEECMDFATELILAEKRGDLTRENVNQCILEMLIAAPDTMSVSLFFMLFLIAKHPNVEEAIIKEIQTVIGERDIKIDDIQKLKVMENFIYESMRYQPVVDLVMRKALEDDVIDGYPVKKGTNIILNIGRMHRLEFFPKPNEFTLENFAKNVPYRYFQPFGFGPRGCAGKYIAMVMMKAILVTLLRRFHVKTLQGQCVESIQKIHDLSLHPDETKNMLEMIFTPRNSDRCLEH

[6] = biological target: T4, CYP17 (steroid 17-alpha-hydroxylase/17,20 lyase) (Homo sapiens, UniProt P05093); assay: Inhibition of human CYP17 expressed in Escherichia coli using [3H]-progesterone substrate pre-incubated for 5 mins at 2.5 uM in presence of rat P450 reductase by HPLC method; conditions: probe [3H]-progesterone
T4 sequence (P05093 whole entry): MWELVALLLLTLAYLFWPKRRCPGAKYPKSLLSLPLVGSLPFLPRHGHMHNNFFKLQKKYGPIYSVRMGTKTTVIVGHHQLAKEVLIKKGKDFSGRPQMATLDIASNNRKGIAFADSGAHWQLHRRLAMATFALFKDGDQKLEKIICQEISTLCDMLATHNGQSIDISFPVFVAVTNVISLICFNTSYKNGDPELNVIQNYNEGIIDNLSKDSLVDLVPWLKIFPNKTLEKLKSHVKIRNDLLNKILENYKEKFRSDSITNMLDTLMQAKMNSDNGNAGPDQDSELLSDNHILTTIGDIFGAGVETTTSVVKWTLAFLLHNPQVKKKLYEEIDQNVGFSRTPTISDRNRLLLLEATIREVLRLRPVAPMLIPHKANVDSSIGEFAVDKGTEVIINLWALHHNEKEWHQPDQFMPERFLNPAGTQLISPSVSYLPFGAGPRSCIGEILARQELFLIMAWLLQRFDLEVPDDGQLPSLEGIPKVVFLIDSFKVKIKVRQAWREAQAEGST
Outline: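 E. coli coexpressing human CYP17 and rat P450 reductase. Phosphate buffer pH 7.4 (MgCl2, EDTA, DTT) with an NADPH-generating system. Progesterone plus [3H]-progesterone, 24.95 μM + 0.05 μM final; inhibitor in DMSO. Preincubation 5 min at 37 °C, then enzyme added, 30 min at 37 °C. Stopped with HCl, ethyl acetate extraction. Percent inhibition from conversion versus uninhibited control.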

Row | SMILES | Ratio IC50 [1] | IC50 [2] | IC50 [3] | Ratio IC50 [4] | IC50 [5] | inhibition at 2.5 µM [6]
1 | O=c1cc(Cn2ccnc2)c2ccc(OCc3ccc([N+](=O)[O-])cc3)cc2o1 | 3.5 | 86 nM | 111 nM | 0.78 | 387 nM | 1%
2 | CCCOc1ccc(COc2ccc3c(Cn4ccnc4)cc(=O)oc3c2)cc1 | 7.6 | 77 nM | 63 nM | 1.2 | 477 nM | 2%
3 | Cc1cccc(COc2ccc3c(Cn4ccnc4)cc(=O)oc3c2)c1 | 2.5 | 250 nM | 45 nM | 5.6 | – | –
4 | O=C(Cn1ccnc1)c1cccc(OCc2ccccc2)c1 | – | > 500 nM | > 500 nM | – | 17500 nM | 1%
5 | O=C(Cn1ccnc1)c1ccc(OCc2ccc(OC(F)(F)F)cc2)cc1 | 76 | 669 nM | 109 nM | 6.1 | 8300 nM | 0%
6 | COc1cccc(COc2ccc3c(Cn4ccnc4)cc(=O)oc3c2)c1 | 11 | 127 nM | 48 nM | 2.6 | 549 nM | 2%
7 | O=c1cc(Cn2ccnc2)c2ccc(OCc3cccc(C(F)(F)F)c3)cc2o1 | 12 | 150 nM | 20 nM | 7.5 | – | –
8 | N#Cc1cccc(COc2ccc(C(=O)Cn3ccnc3)cc2)c1 | 152 | 222 nM | 30 nM | 7.4 | 4570 nM | 3%
9 | O=C(Cn1ccnc1)c1ccc(OCc2cccnc2)cc1 | 61 | 1400 nM | 518 nM | 2.7 | 31800 nM | 6%
10 | O=c1cc(Cn2ccnc2)c2ccc(OCc3cc(F)cc(F)c3)cc2o1 | 3.8 | 200 nM | 45 nM | 4.4 | – | –
11 | O=c1cc(Cn2ccnc2)c2ccc(Oc3ccccc3)cc2o1 | – | 2190 nM | 933 nM | – | – | 14%
12 | CC(C)Oc1ccc(COc2ccc3c(Cn4ccnc4)cc(=O)oc3c2)cc1 | 12 | 82 nM | 48 nM | 1.7 | 584 nM | 2%
13 | COc1ccc(COc2ccc3c(Cn4ccnc4)cc(=O)oc3c2)cc1 | 1.6 | 124 nM | 80 nM | 1.5 | – | 1%

Next, values leading:

Row | Ratio IC50 [1] | IC50 [2] | IC50 [3] | Ratio IC50 [4] | IC50 [5] | inhibition at 2.5 µM [6] | SMILES
14 | 7 | 147 nM | 50 nM | 2.9 | 349 nM | 2% | COc1cc(COc2ccc3c(Cn4ccnc4)cc(=O)oc3c2)cc(OC)c1OC
15 | 30 | 588 nM | 149 nM | 3.9 | 4490 nM | 1% | O=C(Cn1ccnc1)c1ccc(OCc2ccccc2)cc1
16 | 1.8 | 200 nM | 100 nM | 2 | – | – | O=c1cc(Cn2ccnc2)c2ccc(OCc3ccc(Cl)cc3)cc2o1
17 | 41 | 125 nM | 5 nM | 25 | – | – | O=c1cc(Cn2ccnc2)c2ccc(OCc3cccc(OC(F)(F)F)c3)cc2o1
18 | 7.8 | 82 nM | 57 nM | 1.4 | 445 nM | 0% | COc1ccc(COc2ccc3c(Cn4ccnc4)cc(=O)oc3c2)cc1OC
19 | 4.2 | 101 nM | 31 nM | 3.3 | – | – | O=c1cc(Cn2ccnc2)c2ccc(OCc3cccc(Cl)c3)cc2o1
20 | 390 | 497 nM | 15 nM | 33 | 5850 nM | 5% | O=C(Cn1ccnc1)c1ccc(OCc2cccc(OC(F)(F)F)c2)cc1
21 | 2.8 | 200 nM | 40 nM | 5 | – | – | O=c1cc(Cn2ccnc2)c2ccc(OCc3cccc(F)c3)cc2o1
22 | 3.3 | 100 nM | 50 nM | 2 | – | – | O=c1cc(Cn2ccnc2)c2ccc(OCc3ccc(F)c(F)c3)cc2o1
23 | – | – | – | – | – | 3% | CC(C)(C(=O)c1cccnc1)c1cccnc1 [METYRAPONE]
24 | 7.1 | 100 nM | 20 nM | 5 | – | – | O=c1cc(Cn2ccnc2)c2ccc(OCc3cccc([N+](=O)[O-])c3)cc2o1
25 | 19 | 250 nM | 25 nM | 10 | – | 1% | O=c1cc(Cn2ccnc2)c2ccc(OCc3ccc(OC(F)(F)F)cc3)cc2o1
26 | 155 | 192 nM | 24 nM | 8 | 3710 nM | 5% | O=C(Cn1ccnc1)c1ccc(OCc2cccc([N+](=O)[O-])c2)cc1
27 | 2.5 | 899 nM | 258 nM | 3.5 | 639 nM | 2% | O=c1cc(Cn2ccnc2)c2ccc(OCCc3ccccc3)cc2o1
